A word on the pIC50: it is −log10 of the IC50, conventionally taken in molar units. By MIC99 is commonly meant an inhibitory concentration at the 99% level, which refers to growth in some studies and to a panel of isolates in others.

pIC50: −log10 of the molar value. Values after ≈ are worked out from the molar mass of the structure shown.

For data set [1], the system named is Mus musculus. Description: Phototoxic effect in UV light irradiated mouse assessed as ear thickness at 140 mg/kg, after 4 hrs relative to control. Set-up: dose 140 mg/kg. As to conditions: in vivo. In kind it is ADME, organism-based. The procedure, abridged: (§1)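 Mice dosed at 140 mg/kg and exposed to UV immediately after dosing. Irradiation ended at 4 h. Ear thickness (mm) was measured at 0 (pre-dose), 4, 24, 48, 72 and 96 h, left and right ears averaged, mean ± SEM. Comparison was against vehicle controls (0.5% aqueous sodium carboxymethylcellulose, 10 mL/kg) and against the 0 h reading.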

In data set [2] the test system is Mus musculus. Put plainly: Phototoxic effect in UV light irradiated mouse assessed as number of mouse bearing erythema at 140 mg/kg, after 96 hrs relative to control. The class given is ADME, organism-based. Set-up: dose 140 mg/kg. The following applies: in vivo. The method, boiled down: (§2)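 Mice received 140 mg/kg and were UV-irradiated immediately after dosing, irradiation ending at 4 h. Both ears were scored for erythema at 0, 4, 24, 48, 72 and 96 h, counted as the number of mice with erythema. Vehicle control was 0.5% aqueous sodium carboxymethylcellulose at 10 mL/kg.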

Data set [3] deals with Mus musculus. Description: Phototoxic effect in UV light irradiated mouse assessed as number of mouse bearing erythema at 140 mg/kg, after 24 hrs relative to control. The class given is ADME, organism-based. Set-up: dose 140 mg/kg. As to conditions: in vivo. The method, boiled down: as §2
Data set [4] deals with Vero. Put plainly: Cytotoxicity against african green monkey Vero cells after 72 hrs by MTT assay. In kind it is cell-based. The following applies: Chlorocebus sabaeus. The procedure, abridged: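 Vero cells exposed for 72 h; tested up to 62.5 µg/mL. Viability was read as cellular conversion of MTT to formazan, and IC50 was reported in µM.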
A general note: Tetrazolium dyes change colour on reduction, which living cells bring about.

Data set [5] deals with Mus musculus. Description: Phototoxic effect in mouse assessed as ear thickness at 140 mg/kg administered before UV light exposure relative to control. In kind it is ADME, organism-based. As to conditions: in vivo. Set-up: dose 140 mg/kg. The method, boiled down: as §1
Data set [6] relates to Mus musculus. Description: Phototoxic effect in UV light irradiated mouse assessed as number of mouse bearing erythema at 140 mg/kg, after 48 hrs relative to control. The class given is ADME, organism-based. Set-up: dose 140 mg/kg. As to conditions: in vivo. The procedure, abridged: as §2
The test system of data set [7] is Mycobacterium tuberculosis. Put plainly: Antimycobacterial activity against Mycobacterium tuberculosis H37Rv by agar dilution method. The class given is functional. The procedure, abridged: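 MIC99 was taken as the lowest concentration giving complete inhibition of bacterial growth.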
Background: Agar dilution tests growth on a series of plates holding different concentrations.

Data set [8] concerns Mus musculus. Description: Phototoxic effect in UV light irradiated mouse assessed as number of mouse bearing erythema at 140 mg/kg, after 72 hrs relative to control. The class given is ADME, organism-based. Set-up: dose 140 mg/kg. The following applies: in vivo. The procedure, abridged:
as §2

In data set [9] the test system is Mus musculus. Description: Phototoxic effect in mouse assessed as number of mouse bearing erythema at 140 mg/kg administered before UV light exposure relative to control. The class given is ADME, organism-based. Also on record: dose 140 mg/kg. The following applies: in vivo. The method, boiled down: as §2
The test system of data set [10] is Mus musculus. Description: Phototoxic effect in UV light irradiated mouse assessed as ear thickness at 140 mg/kg, after 24 hrs relative to control. The class given is ADME, organism-based. Set-up: dose 140 mg/kg. The following applies: in vivo. The procedure, abridged:
as §1

Data set [11] concerns Mus musculus. Put plainly: Phototoxic effect in UV light irradiated mouse assessed as ear thickness at 140 mg/kg, after 96 hrs relative to control. As to conditions: in vivo. Also on record: dose 140 mg/kg. The class given is ADME, organism-based. The procedure, abridged: as §1
The subject of data set [12] is Mycolicibacterium smegmatis. Description: Antimycobacterial activity against Mycobacterium smegmatis ATCC 14468 by agar dilution method. The class given is functional. The procedure, abridged: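 MC² (M. smegmatis) growth inhibition; MIC99 taken as the lowest concentration giving complete inhibition of bacterial growth, in µM.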
Data set [13] addresses DNA gyrase subunit A (Mycolicibacterium smegmatis, UniProt Q59556). Description: Inhibition of Mycobacterium smegmatis DNA gyrase. The method, boiled down:
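Inhibition of DNA supercoiling by M. smegmatis (MC²) gyrase, run under standard assay conditions. Varying compound amounts were tested against a fixed amount of enzyme, and IC50 was derived from that series. Relaxed circular DNA served as marker, 5% DMSO as solvent control, and moxifloxacin at 5 µg/mL as positive control.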

In data set [14] the test system is Mus musculus. Put plainly: Phototoxic effect in UV light irradiated mouse assessed as number of mouse bearing erythema at 140 mg/kg, after 4 hrs relative to control. In kind it is ADME, organism-based. Also on record: dose 140 mg/kg. As to conditions: in vivo. The procedure, abridged: as §2
The subject of data set [15] is Mus musculus. Put plainly: Phototoxic effect in UV light irradiated mouse assessed as ear thickness at 140 mg/kg, after 72 hrs relative to control. The class given is ADME, organism-based. Also on record: dose 140 mg/kg. As to conditions: in vivo. The procedure, abridged:
as §1

Data set [16] deals with Mus musculus. Description: Phototoxic effect in UV light irradiated mouse assessed as ear thickness at 140 mg/kg, after 48 hrs relative to control. In kind it is ADME, organism-based. Also on record: dose 140 mg/kg. The following applies: in vivo. The method, boiled down: as §1
Data set [17] deals with Mycobacterium tuberculosis. Description: Antimycobacterial activity against Mycobacterium tuberculosis ATCC 35801 infected CD1 mouse spleen assessed as viable organisms at 50 mg/kg, ip after 35 days relative to control. The class given is functional. As to conditions: route intraperitoneal. The procedure, abridged:
(§3)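 CD-1 mice infected intravenously with M. tuberculosis ATCC 35801; intraperitoneal treatment started 10 days after inoculation and continued for 10 days. At 35 days postinfection, spleens and right lungs were removed aseptically and viable organisms counted (log CFU). Counts were compared with vehicle-treated controls.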

Data set [18] concerns Mycobacterium tuberculosis. Description: Antimycobacterial activity against Mycobacterium tuberculosis ATCC 35801 infected CD1 mouse lungs assessed as viable organisms at 50 mg/kg, ip after 35 days relative to control. In kind it is functional. As to conditions: route intraperitoneal. The method, boiled down:
as §3

For data set [19], the system named is Mycobacterium tuberculosis. Put plainly: Antimycobacterial activity against Mycobacterium tuberculosis ATCC 35801 infected CD1 mouse spleen assessed as viable organisms at 25 mg/kg, ip after 35 days relative to control. In kind it is functional. As to conditions: route intraperitoneal. The procedure, abridged:
as §3

Data set [20] relates to Mycobacterium tuberculosis. Put plainly: Antimycobacterial activity against Mycobacterium tuberculosis ATCC 35801 infected CD1 mouse lungs assessed as viable organisms at 25 mg/kg, ip after 35 days relative to control. In kind it is functional. As to conditions: route intraperitoneal. The method, boiled down:
as §3

Sequence of DNA gyrase subunit A (Q59556 whole entry): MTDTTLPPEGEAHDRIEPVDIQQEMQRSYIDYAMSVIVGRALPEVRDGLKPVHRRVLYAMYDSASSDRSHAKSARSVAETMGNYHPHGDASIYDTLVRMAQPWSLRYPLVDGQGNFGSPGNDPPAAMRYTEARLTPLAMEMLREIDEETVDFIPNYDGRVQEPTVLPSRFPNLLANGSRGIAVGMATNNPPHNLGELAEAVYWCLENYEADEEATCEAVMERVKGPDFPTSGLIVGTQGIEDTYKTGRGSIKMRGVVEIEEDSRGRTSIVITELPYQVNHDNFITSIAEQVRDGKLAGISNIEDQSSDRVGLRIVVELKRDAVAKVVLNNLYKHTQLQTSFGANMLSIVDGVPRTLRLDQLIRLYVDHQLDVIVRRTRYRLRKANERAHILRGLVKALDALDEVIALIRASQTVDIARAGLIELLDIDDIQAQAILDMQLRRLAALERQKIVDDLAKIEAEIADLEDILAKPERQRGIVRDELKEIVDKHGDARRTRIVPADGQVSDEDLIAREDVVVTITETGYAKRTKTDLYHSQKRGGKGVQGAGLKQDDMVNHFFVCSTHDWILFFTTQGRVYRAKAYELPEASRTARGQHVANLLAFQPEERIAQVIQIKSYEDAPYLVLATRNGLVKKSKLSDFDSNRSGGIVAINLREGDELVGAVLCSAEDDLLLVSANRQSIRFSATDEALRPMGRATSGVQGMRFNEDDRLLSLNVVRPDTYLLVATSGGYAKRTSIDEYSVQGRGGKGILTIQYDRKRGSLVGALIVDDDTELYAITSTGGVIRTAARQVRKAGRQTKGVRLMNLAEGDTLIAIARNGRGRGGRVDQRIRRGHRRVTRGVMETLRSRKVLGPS

As to `CC1COc2c(N3CCN(C(c4ccccc4)c4ccc(Cl)cc4)CC3)c(F)c([N+](=O)[O-])c3c(=O)c(C(=O)O)cn1c23` (configuration not stated), the Activity in [1] is reported as 0.28 mm; in data set [2], “Non-toxic”; in data set [3], “Non-toxic”; in data set [5], 0.28 mm; in [6], “Non-toxic”; in data set [8], “Non-toxic”. Besides, the Activity result in data set [9] is given as “Non-toxic”; in data set [10], 0.28 mm; in [11], 0.31 mm; in [14] it was “Non-toxic”; in [15] it was 0.29 mm; in data set [16], 0.29 mm. The negative-log IC50 (pIC50) is 3.98 in data set [4] and 4.77 in data set [13]. The MIC99 in data set [7] came to 2.63 µM (≈ 1.56 µg/mL); in data set [12] it was 0.66 µM (≈ 0.391 µg/mL).

For `CC1COc2c(N3CCSCC3)c(F)c([N+](=O)[O-])c3c(=O)c(C(=O)O)cn1c23` (configuration not stated), the Activity in data set [1] was 0.28 mm; in [2] it was “Non-toxic”; in data set [3] it was “Non-toxic”; in data set [5], 0.25 mm; in data set [6], “Non-toxic”; in [8], “Non-toxic”. The Activity result in [9] is “Non-toxic”; in [10], 0.29 mm; in data set [11], 0.28 mm; in data set [14], “Non-toxic”; in data set [15], 0.28 mm; in data set [16] it was 0.29 mm. Moreover, the results for the pIC50 in data set [4] and in data set [13] were 3.82 and 3.91, respectively. Moreover, the MIC99 in data set [7] and in data set [12] was 1.91 µM (≈ 0.782 µg/mL) throughout.

Consider `CC1COc2c(N3CCn4cc(C(=O)O)nc4C3)c(F)c([N+](=O)[O-])c3c(=O)c(C(=O)O)cn1c23` (configuration not stated), for which the Log10 cfu is listed as 6.11 in [17] and 6.08 in data set [18]. The molecule further gave a pIC50 in data set [4] of 3.88. In addition, the MIC99 stood at 0.19 µM (≈ 0.0899 µg/mL) in data set [7] and 6.61 µM (≈ 3.13 µg/mL) in [12].

`NNC(=O)c1ccncc1` [ISONIAZID] had a negative logarithm of the IC50 (pIC50) in data set [4] below 3.34. In addition, the results for the MIC99 in [7] and in [12] were 0.36 µM (≈ 0.0494 µg/mL) and 45.6 µM (≈ 6.25 µg/mL), respectively. Also, the figures for the Log10 cfu in [19] and in data set [20] were 4.71 and 5.86, respectively.

For `CC1COc2c(N3CCN(C)CC3)c(F)cc3c(=O)c(C(=O)O)cn1c23` (configuration not stated) [OFLOXACIN], the results for the Log10 cfu in [17] and in data set [18] were 7.61 and 6.61, respectively. The negative logarithm of the IC50 (pIC50) in data set [4] is below 3.81. In addition, the MIC99 in data set [7] and in [12] was 2.16 µM (≈ 0.781 µg/mL) throughout.

The values are drawn from ChEMBL document CHEMBL1141647, “Novel ofloxacin derivatives: synthesis, antimycobacterial and toxicological evaluation” (Bioorg Med Chem Lett, 2008).
